From article PMC2868107 (Biochemistry, 2010)
Like-named read-outs stand apart in the source and are kept apart here. Values belong to the molecule of their own block, whether it stands above or below them. Where a SMILES comes first, the peptide text is derived from it. Where no end group is shown, it is not given here.

Columns and labels:
axon = conditions: cited from earlier work
neuropilin-1 [1] = conditions: cited from earlier work
neuropilin-1 [2] = target: T1, neuropilin-1 (Homo sapiens, UniProt O14786); assay type: binding
T1 sequence (O14786 273-586 limits assumed): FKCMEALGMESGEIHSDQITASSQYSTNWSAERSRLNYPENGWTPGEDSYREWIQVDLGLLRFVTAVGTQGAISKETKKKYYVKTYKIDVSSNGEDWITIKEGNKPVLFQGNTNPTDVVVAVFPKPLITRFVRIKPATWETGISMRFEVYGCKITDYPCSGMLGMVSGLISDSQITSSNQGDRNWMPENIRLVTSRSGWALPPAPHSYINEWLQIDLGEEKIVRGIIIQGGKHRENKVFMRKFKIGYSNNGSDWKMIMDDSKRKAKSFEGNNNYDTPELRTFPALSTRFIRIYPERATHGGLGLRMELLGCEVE

[3] = target: Neuropilin-1 (Homo sapiens) (UniProt O14786); assay: SPR; conditions: cited from earlier work
Chain of Neuropilin-1 (Homo sapiens) (O14786 22-923): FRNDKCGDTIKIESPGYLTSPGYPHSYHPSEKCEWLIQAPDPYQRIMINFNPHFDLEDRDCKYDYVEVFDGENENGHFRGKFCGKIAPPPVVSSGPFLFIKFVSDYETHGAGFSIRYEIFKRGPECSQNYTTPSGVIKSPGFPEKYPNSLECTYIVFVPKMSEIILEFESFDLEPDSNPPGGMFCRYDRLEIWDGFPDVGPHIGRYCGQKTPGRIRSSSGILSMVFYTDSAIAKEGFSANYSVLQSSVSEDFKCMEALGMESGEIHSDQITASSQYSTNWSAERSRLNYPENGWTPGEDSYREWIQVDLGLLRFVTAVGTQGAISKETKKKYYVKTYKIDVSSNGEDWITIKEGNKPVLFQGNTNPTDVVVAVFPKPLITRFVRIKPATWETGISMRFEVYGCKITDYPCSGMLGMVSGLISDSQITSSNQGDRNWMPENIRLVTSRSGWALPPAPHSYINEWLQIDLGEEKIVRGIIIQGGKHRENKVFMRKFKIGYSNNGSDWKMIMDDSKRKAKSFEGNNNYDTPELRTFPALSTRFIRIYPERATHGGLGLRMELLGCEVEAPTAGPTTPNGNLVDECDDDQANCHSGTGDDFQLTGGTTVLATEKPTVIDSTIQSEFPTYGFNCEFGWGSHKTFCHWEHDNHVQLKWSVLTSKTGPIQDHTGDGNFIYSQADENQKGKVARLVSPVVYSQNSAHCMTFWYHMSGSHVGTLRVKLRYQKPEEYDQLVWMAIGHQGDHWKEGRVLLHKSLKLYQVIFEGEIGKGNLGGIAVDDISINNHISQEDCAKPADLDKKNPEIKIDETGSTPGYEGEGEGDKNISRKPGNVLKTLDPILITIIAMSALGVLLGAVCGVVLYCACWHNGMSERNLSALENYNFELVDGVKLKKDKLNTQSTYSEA

neuropilin-2 = target: T2, neuropilin-2 (Homo sapiens, UniProt O60462); assay: Sedimentation velocity analytical ultracentrifugation with neuropilin-2; assay type: binding
T2 sequence (O60462 276-595 limits assumed): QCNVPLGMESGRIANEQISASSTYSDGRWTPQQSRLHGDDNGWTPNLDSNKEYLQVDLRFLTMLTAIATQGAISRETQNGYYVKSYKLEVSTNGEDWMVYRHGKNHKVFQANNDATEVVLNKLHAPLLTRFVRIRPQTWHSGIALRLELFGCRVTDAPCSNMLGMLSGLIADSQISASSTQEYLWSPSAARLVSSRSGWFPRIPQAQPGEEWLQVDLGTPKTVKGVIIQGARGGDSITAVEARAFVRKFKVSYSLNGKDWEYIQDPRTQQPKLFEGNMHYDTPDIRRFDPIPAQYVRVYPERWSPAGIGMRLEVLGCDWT
How it was run: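 Sedimentation velocity was run at 4°C and 40,000 rpm in 10 mM Tris pH 7.5, 150 mM NaCl, 1 mM sodium azide. Human neuropilin-2 b1b2 was held at 8 μM. The oxidised dimeric C-terminal Sema3F peptide was added at 2.5X molar excess. Absorbance was read at 280 nm. Sedimentation coefficient distributions (0.1–6 s) were fit to numerical Lamm equation solutions, using calculated buffer density, viscosity and partial specific volumes.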

[4] = target: T3, core ligand binding region (b1b2) of human neuropilin-2 (human, UniProt O60462 277-592); assay: AUC
T3 sequence (looked up): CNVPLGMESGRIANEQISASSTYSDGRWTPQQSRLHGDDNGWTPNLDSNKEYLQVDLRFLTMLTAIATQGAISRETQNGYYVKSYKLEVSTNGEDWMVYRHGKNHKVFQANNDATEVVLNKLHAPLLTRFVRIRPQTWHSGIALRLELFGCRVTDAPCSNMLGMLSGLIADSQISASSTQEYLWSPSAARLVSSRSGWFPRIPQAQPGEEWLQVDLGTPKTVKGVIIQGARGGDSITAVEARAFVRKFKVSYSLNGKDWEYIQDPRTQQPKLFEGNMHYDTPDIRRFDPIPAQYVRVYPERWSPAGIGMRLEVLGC

[5] = target: core ligand binding region (b1b2) of human neuropilin-1 (human) (UniProt O14786); assay: plate-based inhibition assay
Chain of core ligand binding region (b1b2) of human neuropilin-1 (human) (O14786 22-923): as the sequence (O14786 22-923) above

[6] = target: core ligand binding region (b1b2) of human neuropilin-1 (human) (UniProt O14786); assay: plate-based inhibition assay; remark: listed apart in the source
furin = assay: Furin processing of Sema3F C-terminus; assay type: cell-based; conditions: C-terminal Hgh fusion, western blot
How it was run: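 The C-terminal neuropilin-binding region of human Sema3F (residues 605-785) was fused to human growth hormone. Cells were kept in α-MEM with 5% FBS, moved at 80% confluence to serum-free Hybridoma-SFM, and PEI-transfected with 1 μg DNA/mL at a 3:1 PEI:DNA ratio. Hosts were CHO, furin-deficient FD11, furin-overexpressing CHO, and COS-7 with or without furin inhibitors. Media were western-blotted with anti-Hgh polyclonal (1:10,000) and HRP anti-rabbit (1:20,000) antibodies, then chemiluminescence.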

Molecule: VEGF
- effect on semaphorin mediated growth cone collapse (axon): directly antagonize semaphorin mediated growth cone collapse
- increase in apparent affinity of VEGF with four fold higher neuropilin density (neuropilin-1 [1]): twenty

Molecule: VEGF (from UniProt P15692)
- Kd [3]: 2000 nM

B2: Sema3F (Ig-basic): C-terminal neuropilin binding region of human Sema3F (residues 605-785) with C-terminal human growth hormone fusion (protein)
chain: ANKNAVESVQYGVAGSAAFLECQPRSPQATVKWLFQRDPGDRRREIRAEDRFLRTEQGLLLRALQLSDRGLYSCTATENNFKHVVTRVQLHVLGRDAVHAALFPPLSMSAPPPPGAGPPTPPYQELAQLLAQPEVGLIHQYCQGYWRHVPPSPREAPGAPRSPEPQDQKKPRNRR
modifications: left off: Human Growth Hormone (Hgh), N-terminal, kept
- processing state of Sema3F (furin; CHO cells overexpressing furin): only the processed form
- processing state of Sema3F (furin; COS-7 cells, no furin inhibitor): nearly completely processed
- proteolytic processing of Sema3F (fraction processed) (furin; Cos7 cells, no furin inhibitor): > 95%
- processing state of Sema3F (furin; FD11 CHO cells lacking furin activity): solely the unprocessed form
- processing state of Sema3F (furin; wild-type CHO cells): a mixture of processed and unprocessed forms

Now from value to molecule, other results behind:

- IC50 (neuropilin-1 [2]): 10500 ± 2000 nM
Molecule: CC(C)C[C@H](NC(=O)[C@H](Cc1c[nH]c2ccccc12)NC(=O)[C@@H](NC(=O)[C@H](C)N)[C@@H](C)O)C(=O)N1CCC[C@H]1C(=O)N1CCC[C@H]1C(=O)N[C@@H](CCCNC(=N)N)C(=O)O [ATWLPPR] (H-ATWLPPR-OH)

- % of species, peak a (neuropilin-2; neuropilin-2 8 μM + C-Sema 2.5X molar excess, free C-Sema): 32%
- c(M), peak a (neuropilin-2; neuropilin-2 8 μM + C-Sema 2.5X molar excess, free C-Sema (expected 10.7 kDa)): 11.1 ± 0.6 kDa
- % of species, peak c (neuropilin-2; neuropilin-2 8 μM + C-Sema 2.5X molar excess, neuropilin-2 dimer): 4%
- % of species, peak b (neuropilin-2; neuropilin-2 8 μM + C-Sema 2.5X molar excess, neuropilin-2 monomer): 58%
Molecule: GLIHQYCQGYWRHVPPSPREAPGAPRSPEPDQKKPRNRRHHPPDT (disulfide (positions not given here)) [C-Sema]
- interaction with neuropilin-2 by sedimentation velocity (neuropilin-2; neuropilin-2 8 μM, peptide 2.5X molar excess): no significant interaction with neuropilin-2

- stoichiometry N [4]: 1 neuropilin-2:C-furSema
- IC50 [5]: 46 nM
- IC50 [6]: 45 nM
Molecule: GLIHQYCQGYWRHVPPSPREAPGAPRSPEPQDQKKPRNRR (also: disulfide-linked dimer (interchain disulfide))

- % of species, peak b (neuropilin-2; neuropilin-2 alone, 8 μM, dimer): 3%
- c(M), peak b (neuropilin-2; neuropilin-2 alone, 8 μM, dimer (expected 76.8 kDa)): 74.3 ± 3.0 kDa
- s20,w, peak b (neuropilin-2; neuropilin-2 alone, 8 μM, dimer, 4°C, 10 mM Tris pH 7.5, 150 mM NaCl): 4.73 S
- % of species, peak a (neuropilin-2; neuropilin-2 alone, 8 μM, monomer): 97%
- c(M), peak a (neuropilin-2; neuropilin-2 alone, 8 μM, monomer (expected 38.4 kDa)): 37.9 ± 1.9 kDa
- c(M), peak a (neuropilin-2; neuropilin-2 alone, 8 μM, monomer (expected 38.4 kDa), listed as neuropilin-2): 37.9 kDa
- s20,w, peak a (neuropilin-2; neuropilin-2 alone, 8 μM, monomer, 4°C, 10 mM Tris pH 7.5, 150 mM NaCl): 3.03 S
B1: Neuropilin-2: core ligand binding region (b1b2) of human neuropilin-2 (protein)
chain: CNVPLGMESGRIANEQISASSTYSDGRWTPQQSRLHGDDNGWTPNLDSNKEYLQVDLRFLTMLTAIATQGAISRETQNGYYVKSYKLEVSTNGEDWMVYRHGKNHKVFQANNDATEVVLNKLHAPLLTRFVRIRPQTWHSGIALRLELFGCRVTDAPCSNMLGMLSGLIADSQISASSTQEYLWSPSAARLVSSRSGWFPRIPQAQPGEEWLQVDLGTPKTVKGVIIQGARGGDSITAVEARAFVRKFKVSYSLNGKDWEYIQDPRTQQPKLFEGNMHYDTPDIRRFDPIPAQYVRVYPERWSPAGIGMRLEVLGC
